Results taken from ChEMBL document CHEMBL3992505, “Optimization of substituted imidazobenzodiazepines as novel asthma treatments” (Eur J Med Chem, 2017).
Active and inactive are the calls of the source. The rule behind the calls is not given here.

Legend:
[1] = Half life in human liver microsomes at 10 uM by LC-MS/MS analysis; assay type: ADME, microsome
Liver = assay: Half life in mouse liver microsomes at 10 uM by LC-MS/MS analysis; assay type: ADME, microsome; details: microsomes, 10 µM
[2] = Cytotoxicity in human HepG2 cells after 48 hrs by Cell-titer Glo reagent based assay; details: read-out: LD50
Procedure, shortened: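 Cells (HEK293, HepG2 or BEAS2B) exposed to compounds at a range of concentrations for 48 h; viability read by Cell-Titer Glo luminescence. Normalized to DMSO (negative) and 3-dibutylamino-1-(4-hexyl-phenyl)-propan-1-one at 150 μM final in DMSO (positive).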

Mus musculus [3] = assay: Neurotoxicity in Swiss Webster mouse assessed as induction of senorimotor impairment at 40 mg/kg, ip administered 10 mins prior to testing and measured for 3 mins at 10 to 60 mins after drug administration by rotarod method; assay type: toxicity, organism-based; details: in vivo
Procedure, shortened: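 Swiss Webster mice, pre-trained at 15 rpm until they held on for 3 min at three consecutive sessions, were given a single i.p. dose of 40 mg/kg in 10% DMSO/40% propylene glycol/50% PBS. Rotarod at 15 rpm for 3 min at 10, 30 and 60 min after dosing. Falls before 3 min scored as fail, with time of fall recorded. N = 10, mean ± SEM. Vehicle and diazepam 5 mg/kg i.p. controls. Mice rested 2–3 days between doses.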

Cavia porcellus = species: Cavia porcellus; assay: Inhibition of substance P-induced smooth muscle contractile force in guinea pig tracheal rings at 16 uM after 1 hr; assay type: functional
[4] = target: GABA A receptor alpha-4/beta-3/gamma-2 (Homo sapiens) (UniProt P18507+P28472+P48169); assay: Activity at GABAA alpha4beta3gamma2 receptor (unknown origin) expressed in HEK293T cells assessed as potentiation of GABA-mediated increase in channel current under holding potential at -80 mV at 1 uM by patch clamp assay; assay type: cell-based
Mus musculus [5] = assay: Antiasthamatic effect in BALB/c mouse model of ovalbumin-induced asthma assessed as inhibition of airway hyperresponsiveness at 40 mg/kg, ip administered 40 mins as single dose prior to measurement; assay type: functional, organism-based
Blood [6] = assay: Half life in mouse blood at 5 mg/kg, ip by LC/MS/MS analysis; assay type: ADME, organism-based; details: in vivo
[7] = AUC (0 to t) in mouse blood at 5 mg/kg, ip by LC/MS/MS analysis; assay type: ADME, organism-based
[8] = Tmax in mouse brain at 5 mg/kg, ip by LC/MS/MS analysis; assay type: ADME, organism-based
[9] = Cmax in mouse lung at 5 mg/kg, ip by LC/MS/MS analysis; assay type: ADME, organism-based; set-up: dose 5 mg/kg, route intraperitoneal
[10] = Elimination rate constant in mouse blood at 5 mg/kg, ip by LC/MS/MS analysis; assay type: ADME, organism-based
Blood [11] = assay: Drug metabolism in mouse blood assessed as (S)-7-Methoxy-9-oxo-11,12,13,13a-tetrahydro-9H-benzo[e]imidazo[5,1-c]pyrrolo[1,2-a][1,4]di-azepine-1-carboxylic acid formation at 5 mg/kg, ip by LC/MS/MS analysis; assay type: ADME, organism-based; details: in vivo
Blood [12] = assay: Tmax in mouse blood assessed as (S)-7-Methoxy-N-methyl-9-oxo-11,12,13,13a-tetrahydro-9H-benzo[e]imidazo[5,1-c]pyrrolo[1,2-a][1,4]diazepine-1-carboxamide at 5 mg/kg, ip by LC/MS/MS analysis; assay type: ADME, organism-based; details: in vivo
Blood [13] = assay: AUC (0 to t) in mouse blood assessed as (S)-7-Methoxy-N-methyl-9-oxo-11,12,13,13a-tetrahydro-9H-benzo[e]imidazo[5,1-c]pyrrolo[1,2-a][1,4]diazepine-1-carboxamide at 5 mg/kg, ip by LC/MS/MS analysis; assay type: ADME, organism-based; details: in vivo

For COc1ccc2c(c1)C(=O)N1CCC[C@H]1c1c(C(=O)N(C)C)ncn1-2, the half-life at 10 µM [1] was 705 min, the t1/2 (Liver) was 63.3 min and the CC50 at 48 h [2] was > 400 µM. The Activity (Mus musculus [3]) was “Non-Toxic”, the inhibition (Cavia porcellus) was “Active” and the Activity [4] was 319 to 545%. For the same molecule, the Activity (Mus musculus [5]) was “inactive”, the t1/2 (Blood [6]) was 8.8 min and the AUC(0-t) [7] was 103 ng·h/mL. The Tmax [8] was 10 min, the Cmax [9] was 30 ng/g and the k el [10] was 0.0013 s⁻¹. The Drug metabolism (Blood [11]) was “Metabolite_Notdetected”, the Tmax (Blood [12]) was 40 min and the AUCt (Blood [13]) was 64675 ng·min/mL.
